Reference: PubChem BioAssay AID573 (SRMLSC, 2007)
Among all 65,000 compounds or so, about 1,400 (2.2%) were called active. This is one part of a sample in which actives are shown more often than they occur. Unmarked numbers belong to inactive results.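 The calls were made as follows: active = growth inhibition at or above a cutoff equal to the mean over every tested compound plus 3 SD (cut at about 60% in these data); inactive = the rest.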

Assay: E. coli ΔtolC antibacterial growth inhibition – strain BW25113 ΔtolC::kan, 384-well, primary screen (AID 573)
Conditions: E. coli BW25113 tolC mutant growth, OD615; active compounds read high; concentration not given here
Method in brief: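 Test system: tolC-deleted E. coli BW25113 | Medium: LB with kanamycin 50 µg/mL | Compound dosing: Single concentration, 10 µM final per compound | Schedule: 37 °C, 20 h exposure | Measured by: OD at 615 nm | Evaluation: Percent growth inhibition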
For `CCOC(=O)c1c(-c2ccccc2)oc2ccc(OC(=O)N(C)C)cc12`, the growth inhibition was 96.5% (active). Molecule `CCC(=NCc1ccco1)c1c(O)n(Cc2ccccc2)c(=O)[nH]c1=O` has a growth inhibition of 7.19%. Work on `CCN1c2nc3c(C)cccn3c(=O)c2CC2(C(=O)N(C)C(=O)N(C)C2=O)C1C` (stereo not given) yielded a growth inhibition of -0.7%. Molecule `c1cncc(CNC2=NCCC2)c1` has a growth inhibition of -5.19%. In the case of `Cn1c(C(=O)N2CCC(C(=O)N3CCC4(CC3)OCCO4)CC2)cc2sccc21`, the growth inhibition is reported as 3.04%. For `C=Cn1ccnc1P(=S)(c1cc(N(CC)CC)ns1)c1nccn1C=C`, the growth inhibition was 8.14%. Molecule `CCC(=NCCCO)c1c(O)n(-c2ccc(OC)cc2)c(=O)[nH]c1=O` has a growth inhibition of -12.6%. For `C/C(CCc1c[nH]c2ccccc12)=N\O`, the growth inhibition was -11.1%. In the case of `CCCCCCN=C(CC)c1c(O)n(CCCC)c(=O)[nH]c1=O`, the growth inhibition is reported as 90.2% (active). Molecule `CCCC(C)n1[nH]c(=O)c2c1NC(=O)CSC2c1ccc(OC)c(OC)c1` (stereo not given) has a growth inhibition of -7.28%.
